PKA-R2B act: activates the human PKA-R2B holoenzyme complex | P22694+P31323 | PKA-R2B holoenzyme dissociation, Cy5-IP20 fluorescence polarization; R2B truncated from residue 108, S112A mutant; 0% DMSO only, 100% 113 µM cGMP | activation, % at 11.4 µM | 0.079% of 340,000 active;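 active means activation above a cutoff set at the mean over all compounds plus 3 SD, cut at about 18% in these data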;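 further: higher means more holoenzyme dissociation and a rise in polarization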
Rin1 Abl inh: human Rin1-Abl interaction inhibition | TR-FRET Rin1/Abl binding, biochemical | inhibition, % at 7.35 µM | P00519+Q13671 | 0.4% of 360,000 active; in the data active means inhibition above about 5%, passing the limit was not always enough
UCH37 DUB inh: blocks the human deubiquitinase UCH37. inhibition, % (concentration not given with the values). Q9Y5K5. 0.33% of 330,000 active. purified proteasome/UCH37, Ub-AMC cleavage fluorescence;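 active means mean inhibition over replicate wells above about 20%, limit read from the data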;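 further: 0% = compound-free wells with enzyme and 100% = wells lacking proteasome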
Target sequence (Q9Y5K5 whole entry, looked up): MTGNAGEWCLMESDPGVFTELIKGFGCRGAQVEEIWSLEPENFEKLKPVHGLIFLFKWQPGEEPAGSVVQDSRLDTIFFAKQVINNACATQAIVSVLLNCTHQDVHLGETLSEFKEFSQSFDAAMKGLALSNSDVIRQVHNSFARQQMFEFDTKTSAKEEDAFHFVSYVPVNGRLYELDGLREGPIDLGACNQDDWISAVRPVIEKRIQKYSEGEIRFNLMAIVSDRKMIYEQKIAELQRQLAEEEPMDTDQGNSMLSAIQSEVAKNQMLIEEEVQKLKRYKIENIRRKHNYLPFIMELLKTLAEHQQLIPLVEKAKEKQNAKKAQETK
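Assay system: Proteasome-bound UCH37. Buffer or medium: pH 7.4 Tris-HCl (50 mM) with ovalbumin, ATP-MgCl2, DTT. Incubation: 30 min preincubation with enzyme, 25 min cleavage at room temperature. Measured by: fluorescence, ex 355 nm, em 460 nm. Read-out basis: percent inhibition. Control set: wells without proteasome as full block, compound-free enzyme plus substrate as uninhibited.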
PKA-R1A activ: activates the PKA-R1A holoenzyme complex | P00514+P68181 | PKA-R1A dissociation, Cy5-IP20 fluorescence polarization; scaled: DMSO 0%, 113 µM cGMP 100% | activation, % at 11.4 µM | 0.083% of 340,000 active;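 active means percent activation above the mean of all tested compounds plus 3 SD, cut at about 19% in these data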;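 further: higher means more PKAc released from R1A so a rise in polarization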
UCH37 reconfirm: confirmation of human UCH37 deubiquitinating enzyme inhibitors | shares compounds with UCH37 DUB inh | Proteasome-bound UCH37, Ub-AMC cleavage fluorescence | inhibition, % at 20 µM | 27% of 480 active | AID 624100;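 active means average inhibition over replicates above about 50%, so the earlier screening hit is confirmed, limit read from the data; inactive means the rest, counted as false positives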;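 further: based on cleavage rate fitted by regression over a 30 min kinetic read; 0% = proteasome plus Ub-AMC and 100% = Ub-AMC without proteasome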
Rin1-Abl confirm: Rin1-Abl interaction inhibition confirmation. shares compounds with Rin1 Abl inh. TR-FRET Rin1-Abl binding, purified proteins. inhibition, % at 7.35 µM. 49% of 1,300 active
GFP quench: counter-screen for Rin1-Abl inhibitors: GFP fluorescence quenchers; shares compounds with Rin1 Abl inh; inhibitors/quenchers counterscreen; inhibition, % at 6.75 µM; 8.5% of 1,300 active;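 further: ABL1-eGFP fusion protein alone without its partner RIN1-SBP; 0% = protein with vehicle and 100% = wells lacking protein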
GFP quench DR: quenches GFP in dose response, Rin1-Abl counter-screen; shares compounds with Rin1 Abl inh; GFP fluorescence interference/quenching counterscreen; IC50, µM; 230 tested, under 10 active; AID 602182; call rule not given here;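 further: ABL1-eGFP fusion protein alone without its RIN1 binding partner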
* marks the source's active call; other numbers are inactive results; x = no result given. The list is not random: actives were taken first. Their share in the collection is about 0.79%. Unless noted, no stated cut-off is given here; in the data, active means inhibition above about 6.5%; inactive means the rest.

SMILES	PKA-R2B act	Rin1 Abl inh	UCH37 DUB inh	PKA-R1A activ	UCH37 reconfirm	others
c1ccc(-c2ccc3c(c2)CNCc2cnnn2-3)cc1	x	4	x	x	x
CCN(CC)c1ccc(/C=C2\C(=O)NC(=S)N(c3ccc(OC)cc3OC)C2=O)o1	1	-19	27*	-10	32
COC(=O)c1nc(-c2ccc3c(n2)C(=O)C(N)=C(OC)C3=O)c(N)c(-c2ccc(OC)c(OC)c2O)c1C	-2	-1	69*	4	37
Cc1c(N=Nc2c(O)[nH]c(=S)[nH]c2=O)c(=O)n(-c2ccccc2)n1C	4	-7	30*	14	10
CC(=O)[C@@]1(O)CCC2C3CC=C4C[C@@H](O)CC[C@]4(C)C3CC[C@@]21C (some centres not stated)	-2	1	3	-12	x
O=c1c2ccccc2nc(-c2ccc(Cl)cc2Cl)n1-c1nccs1	-8	1	-1	-4	x
COc1ccc2c(c1)C(c1ccc(N(CCCl)CCCl)cc1)=NCC2	-5	-13	3	1	x
C=CCN1CCc2cccc3c2[C@H]1Cc1ccc(O)c(O)c1-3	5	8.5*	x	-6	x	Rin1-Abl confirm=7.1*;GFP quench=11*
COc1ccc(N2C(=O)/C(=C/c3ccc(N(C)C)o3)C(=O)NC2=S)cc1	-6	-14	25*	-3	25
Cc1nc2nc(C)n(CCN3CCOCC3)c(=O)c2c(-c2cccc([N+](=O)[O-])c2)c1C(=O)CCCCCCCCCCN1CCC(c2ccccc2)(c2ccccc2)CC1	-10	61*	x	-7	x	Rin1-Abl confirm=69*;GFP quench=1;GFP quench DR=>68
O=C(NC1CCCCC1)Oc1cc2oc(=O)sc2cc1Cl	4	6.3*	6	0	x	Rin1-Abl confirm=-1;GFP quench=-2
Cn1c(=O)[nH]c2nncnc2c1=O	-1	1	30*	-6	40
COc1cc(C(=O)N/N=C/C23CC[C@@H](O)CC2(O)CC[C@@H]2[C@@H]3CCC3(C)C(C4=CC(=O)OC4)CCC23O)ccc1O (some centres not stated)	-7	-3	x	-3	x
CN(C)[C@@H]1C(=O)C(C(N)=O)=C(O)[C@@]2(O)C(=O)C3=C(O)c4c(O)cccc4[C@@](C)(O)[C@H]3[C@H](O)[C@@H]12	-6	16*	-7	2	x	Rin1-Abl confirm=2;GFP quench=7
COc1ccc(-n2nnnc2C(CCSC)N2CCC(n3c(=O)[nH]c4ccccc43)CC2)cc1 (configuration not stated)	x	13*	x	x	x	Rin1-Abl confirm=8.2*;GFP quench=-1
COc1ccc(C(c2nnnn2-c2ccc3c(c2)OCCO3)N2CCC(n3c(=O)[nH]c4ccccc43)CC2)cc1 (configuration not stated)	x	7	x	x	x
CCN(CC)CCN=Cc1c(O)n(CCC2=CCCCC2)c(=O)[nH]c1=O	-10	-5	-1	-5	x
CC(=O)NC(Cc1ccc(N(CCCl)CCCl)cc1)C(=O)NC(CC(C)C)C(=O)O (configuration not stated)	4	4	1	3	x
CCn1nc(/C=C/c2ccccc2)nc2c(=O)n(C)c(=O)nc1-2	x	26*	96*	x	100*	Rin1-Abl confirm=40*;GFP quench=2;GFP quench DR=>68
CCC(c1nnnn1-c1ccc(OC)cc1)N1CCC(n2c(=O)[nH]c3ccccc32)CC1 (configuration not stated)	x	6	x	x	x
CCCNS(=O)(=O)c1ccc(OCC(=O)N2CCN(C)CC2)cc1	-4	3	0	-8	x
CCn1c(C)c(C(=O)NCCc2ccccc2)c2cc(OC)ccc21	-6	1	-1	-5	x
COc1cc2c(ccc3cc(OC)c(OC)c(O)c32)cc1O	-8	21*	4	-1	x	Rin1-Abl confirm=17*;GFP quench=6;GFP quench DR=>68
O=C(O)C1C2CCC(O2)C1C(=O)Nc1cccc(Br)c1 (configuration not stated)	7	-2	0	2	x
O=C1NC(=O)C(=Cc2ccc(N3CCOCC3)o2)C(=O)N1	-5	-13	27*	3	36
SMILES	PKA-R2B act	Rin1 Abl inh	UCH37 DUB inh	PKA-R1A activ	UCH37 reconfirm	others
CCCCn1c(N)c(C(=O)OCCOC)c2nc3ccccc3nc21	x	-6	-395	x	x
COC(=O)C(O)(c1c[nH]c2ccccc12)C(F)(F)F (configuration not stated)	-3	-1	1	6	x
COc1cc2[nH]c(=O)n(-c3ccccc3)c(=O)c2cc1OC	-1	-1	-24	2	x
O=c1[nH]c2ccccc2n1C1CCN(C(c2ccnc3ccccc23)c2nnnn2-c2ccc3c(c2)OCCO3)CC1 (configuration not stated)	x	45*	x	x	x	Rin1-Abl confirm=32*;GFP quench=0;GFP quench DR=>67
O=[N+]([O-])c1ccc(NCCCN2CCOCC2)nc1	-2	-1	9	-13	x
CN1CCN(C(=O)COc2ccc(S(=O)(=O)N(C)Cc3ccccc3)cc2)CC1	2	3	1	6	x
COC(=O)C1=C(c2ccc(OC(F)(F)F)cc2)C[C@@H]2CC[C@H]1N2C(=O)NCCOc1ccc(OC)cc1	-11	6	49*	-5	4
COc1ccc(C(=O)C2CCCN(Cc3cnc(C)s3)C2)c(OC)c1 (configuration not stated)	-9	9.9*	1	2	x	Rin1-Abl confirm=-1;GFP quench=0
O=C(Cn1ncc2ccsc2c1=O)N1CCC2(CC1)OCCO2	-10	-1	-1	3	x
COc1cccc(N2C(=O)/C(=C/c3ccc(C)o3)C(=O)NC2=S)c1	0	6	5	5	x
COC(=O)C(O)(c1c(C)[nH]n(-c2ccccc2)c1=O)C(F)(F)F (configuration not stated)	-1	-2	85*	14	60*
O=C(CCCN1CCC2(CC1)C(=O)NCN2c1ccccc1)c1ccc(F)cc1	-7	0	0	9	x
CCN(CC)c1ccc(/C=C2\C(=O)NC(=S)N(C)C2=O)o1	-13	-20	26*	3	29
COc1cc(C(O)CN)ccc1O (configuration not stated)	3	3	-3	4	x
COc1cc(C(c2c(C)[nH]n(-c3ccccc3)c2=O)c2c(C)[nH]n(-c3ccccc3)c2=O)cc(OC)c1OC	-11	9.7*	53*	-18	94*
CC(=O)CC(c1ccccc1[N+](=O)[O-])c1c(O)c2ccccc2oc1=O (configuration not stated)	0	0	5	-11	x
O=c1[nH]c(=O)n(CCC2=CCCCC2)c(O)c1C=NCc1cccnc1	-4	5	44*	-5	42

Source: PubChem
